Results published in ChEMBL document CHEMBL2311439, “New bis-thiazolium analogues as potential antimalarial agents: design, synthesis, and biological evaluation” (J Med Chem, 2013).

Tests used:
Plasmodium falciparum = experiment: Antiplasmodial activity against Plasmodium falciparum Nigeria infected in human erythrocytes assessed as incorporation of [3H]hypoxanthine after 48 hrs; format: functional, organism-based
Method in brief: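 Nigerian-strain P. falciparum-infected erythrocytes at 1.5% final hematocrit and 0.6% parasitemia, grown in Hepes-buffered RPMI 1640 with 10% AB human serum. Drugs dissolved in DMSO, final DMSO ≤0.25%. Modified Desjardins test: [³H]hypoxanthine incorporation measured after 48 h drug contact. IC₅₀ is the concentration giving 50% growth inhibition. Two independent experiments.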

[1] = tested on: Plasmodium vinckei petteri; experiment: Antimalarial activity against Plasmodium vinckei petteri 279BY infected in Swiss mouse administered as ip qd for 4 days measured on day 5; format: functional
Method in brief: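 Female Swiss mice infected intravenously with 10⁷ P. vinckei petteri 279BY parasites (parasitemia 0.5−1% on day 1). Compounds in DMSO, 0.9% NaCl or intralipid/DMSO (90/10) given ip once daily on days 1−4 postinfection. Parasitemia read on day 5. ED₅₀ is the dose giving 50% parasitemia inhibition, determined only when parasitemia fell by at least 85%. Three mice per dose.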

Mus musculus = experiment: Toxicity in ip dosed Swiss mouse administered for 4 days measured on day 5; format: organism-based; conditions: in vivo, 96 h
[2] = Oral bioavailability in Sprague-Dawley rat at 12 mg/kg; format: ADME, organism-based; conditions: in vivo
Jurkat = experiment: Cytotoxicity against human Jurkat cells after 24 hrs by [3H]thymidine incorporation assay; format: cell-based
Method in brief: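 Human Jurkat lymphoblasts exposed to compounds for 24 h, then [³H]thymidine added to gauge viability. Values are means of two independent experiments run in duplicate, differing by less than 40%.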

[3] = Therapeutic index, ratio of ED50 for human Jurkat cells to IC50 for Plasmodium falciparum Nigeria infected in human erythrocytes; format: cell-based

SMILES | IC50 (Plasmodium falciparum) [nM] | ED50 [1] [mg/kg] | further results
Cc1c(CCOCc2cn(CCc3sc[n+](C)c3C)nn2)sc[n+]1C | 10000 |  | 
Cc1c(CCO)sc[n+]1CCCCc1ccc(CCCC[n+]2csc(CCO)c2C)c2ccccc12.[Cl-].[Cl-] | 6.7 | > 0.6 | 
COCCc1sc[n+](CC#Cc2ccc(C#CC[n+]3csc(CCOC)c3C)cc2)c1C | 420 |  | 
COCCc1sc[n+](CCOc2ccc(C(=O)c3ccc(OCC[n+]4csc(CCOC)c4C)cc3)cc2)c1C.[Cl-].[Cl-] | 80 | > 2 | Activity (Mus musculus): Non-toxic
Cc1c(CCO)sc[n+]1CCCCc1ccc(CCCC[n+]2csc(CCO)c2C)s1.[Cl-].[Cl-] | 16.5 | > 0.6 | 
C/C(=C1\CCOC(=O)S1)N(C=O)CCCCCCCCCCCCN(C=O)/C(C)=C1\CCOC(=O)S1 |  |  | bioavailability [2]: 15%
COCCc1sc[n+](CCOc2ccc(Cc3ccc(OCC[n+]4csc(CCOC)c4C)cc3)cc2)c1C.[Cl-].[Cl-] | 22.5 | > 1 | 
COCCc1sc[n+](CCCCc2ccc(CCCC[n+]3csc(CCOC)c3C)s2)c1C.[Cl-].[Cl-] | 2.7 | 0.28 | IC50 (Jurkat): 63000 nM
Cc1c(CCOCCCCCCOCCc2sc[n+](C)c2C)sc[n+]1C | 120 |  | 
COCCc1sc[n+](CCCCc2ccc(CCCC[n+]3csc(CCOC)c3C)c3ccccc23)c1C.[Cl-].[Cl-] | 2.1 | > 0.6 | 
COCCc1sc[n+](CCCCc2cccc(CCCC[n+]3csc(CCOC)c3C)c2)c1C.[Cl-].[Cl-] | 9 | > 1 | 
COCCc1sc[n+](CCCCc2ccc(-c3ccc(CCCC[n+]4csc(CCOC)c4C)cc3)cc2)c1C.[Cl-].[Cl-] | 2.5 | 0.7 | 
Cc1c(CCO)sc[n+]1CCOc1ccc(Cc2ccc(OCC[n+]3csc(CCO)c3C)cc2)cc1.[Cl-].[Cl-] | 22 | > 1 | 
COCCc1sc[n+](CCCc2cn(CCc3sc[n+](Cc4ccccc4)c3C)nn2)c1C | 7000 |  | 
Cc1c(CCO)sc[n+]1CCCc1ccc(CCC[n+]2csc(CCO)c2C)cc1.[Cl-].[Cl-] | 77.5 | > 0.5 | 
COCCc1sc[n+](CCOc2ccc(-c3ccc(OCC[n+]4csc(CCOC)c4C)cc3)cc2)c1C.[Br-].[Br-] | 18.5 | > 0.6 | 
COCCc1sc[n+](CCCCCn2cc(CCC[n+]3csc(CCOC)c3C)nn2)c1C | 1200 |  | 
Cc1c(CCO)sc[n+]1CC#Cc1ccc(C#CC[n+]2csc(CCO)c2C)cc1 | 1250 |  | 
Cc1c(CCOCc2cn(CCc3sc[n+](Cc4ccccc4)c3C)nn2)sc[n+]1Cc1ccccc1 | 640 |  | 
COCCc1sc[n+](Cc2ccc(OCCCCCOc3ccc(C[n+]4csc(CCOC)c4C)cc3)cc2)c1C.[Cl-].[Cl-] | 313 | > 0.4 | 
Cc1c(CCO)sc[n+]1CCCCCCCCCCCC[n+]1csc(CCO)c1C.[Br-].[Br-] [ALBITIAZOLIUM BROMIDE] |  | 0.2 | selectivity ratio [3]: 150000; IC50 (Jurkat): 347000 nM
Cc1c(CCO)sc[n+]1CCCCc1ccc(CCCC[n+]2csc(CCO)c2C)cc1.[Cl-].[Cl-] | 20.5 | 1.2 | 
COCCc1sc[n+](CCCc2cn(CCc3sc[n+](C)c3C)nn2)c1C | 8200 |  | 
COCCc1sc[n+](CCCCc2ccc(CCCC[n+]3csc(CCOC)c3C)cc2)c1C.[Cl-].[Cl-] | 8.3 | 0.13 | Activity (Mus musculus): Non-toxic
COCCc1sc[n+](CCCc2ccc(CCC[n+]3csc(CCOC)c3C)cc2)c1C.[Cl-].[Cl-] | 36.5 | > 1 | 
Cc1c(CCOCCCCCCOCCc2sc[n+](Cc3ccccc3)c2C)sc[n+]1Cc1ccccc1 | 15 |  | 
COCCc1sc[n+](CCCCc2ccc3ccc(CCCC[n+]4csc(CCOC)c4C)cc3c2)c1C.[Cl-].[Cl-] | 6.3 | 0.5 | selectivity ratio [3]: 170000; IC50 (Jurkat): 465000 nM
Cc1c(CCO)sc[n+]1CCC#Cc1ccc(C#CCC[n+]2csc(CCO)c2C)cc1 | 173 |  | 
